≈ marks a conversion by molar mass, not a printed value.
Key:
[1] = molecular target: T1, Intercellular adhesion molecule 1 (Homo sapiens, UniProt P05362); test: Inhibition of intercellular adhesion molecule-1 (ICAM1) in human endothelial cells; assay type: cell-based, Endothelial cell
In short: (§1)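 Whole-cell ELISA on primary HUVECs plated at 5 × 10^4 cells/mL in EBM/2% FBS with growth supplements. Compound preincubated 24 h at 37 °C, then inducer added (TNFα at 5 ng/mL final, or IL-1β or PMA in its place) for 6 h at 37 °C. Mouse monoclonal anti-E-selectin, anti-ICAM-1 or anti-VCAM-1 was applied overnight at 4 °C, then HRP anti-mouse IgG. Detection with OPD, A490. Triplicate assays.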

E-selectin [2] = molecular target: T2, E-selectin (Homo sapiens, UniProt P16581); test: Inhibition of selectin E in human endothelial cells; assay type: cell-based, Endothelial cell; in short: as §1
T2 sequence (P16581 whole entry): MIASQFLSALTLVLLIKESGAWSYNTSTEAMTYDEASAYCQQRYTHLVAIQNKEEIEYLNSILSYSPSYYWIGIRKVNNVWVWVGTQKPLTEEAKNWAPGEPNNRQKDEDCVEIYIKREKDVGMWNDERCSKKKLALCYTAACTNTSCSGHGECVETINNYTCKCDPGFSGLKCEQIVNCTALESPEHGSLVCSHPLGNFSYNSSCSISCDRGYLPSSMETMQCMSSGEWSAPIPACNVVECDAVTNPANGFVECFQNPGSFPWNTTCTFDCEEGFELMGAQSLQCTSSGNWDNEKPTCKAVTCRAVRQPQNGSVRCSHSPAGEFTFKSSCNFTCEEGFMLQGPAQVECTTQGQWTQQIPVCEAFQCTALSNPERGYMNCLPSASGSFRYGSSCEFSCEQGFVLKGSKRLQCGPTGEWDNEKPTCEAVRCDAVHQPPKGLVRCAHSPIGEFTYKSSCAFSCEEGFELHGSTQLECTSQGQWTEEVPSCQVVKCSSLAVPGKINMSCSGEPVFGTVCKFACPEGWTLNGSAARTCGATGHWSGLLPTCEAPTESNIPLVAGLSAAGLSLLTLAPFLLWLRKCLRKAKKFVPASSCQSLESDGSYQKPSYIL

[3] = Solubility in pH 7.4 buffer.; assay type: physicochemical
[4] = Toxicity in HUVEC cell lysates.; assay type: cell-based, Lysate; settings: human
[5] = molecular target: T1, Intercellular adhesion molecule 1; test: In vitro inhibitory potency compared to IL1-beta induced Intercellular adhesion molecule-1 in human endothelial cells (ELISA assay); assay type: cell-based, Endothelial cell
In short: (§2)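 Primary HUVECs seeded at 5 × 10^4 cells/mL in EBM/2% FBS with EGF, bovine brain extract and gentamicin. Compound added next day for 24 h at 37 °C, then inducer (IL-1β or PMA, level not stated) for 6 h at 37 °C. Whole-cell ELISA used mouse monoclonal anti-ICAM-1 or anti-VCAM-1, HRP donkey anti-mouse IgG and OPD, read at 490 nm. Run in triplicate.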

E-selectin [6] = molecular target: T2, E-selectin; test: In vitro inhibitory potency compared to TNF-alpha induced Selectin E expression in human endothelial cells (ELISA assay); assay type: cell-based, Endothelial cell; in short: as §1
[7] = molecular target: T3, Vascular cell adhesion protein 1 (Homo sapiens) (UniProt P19320); settings: Endothelial cell
T3 sequence (whole entry): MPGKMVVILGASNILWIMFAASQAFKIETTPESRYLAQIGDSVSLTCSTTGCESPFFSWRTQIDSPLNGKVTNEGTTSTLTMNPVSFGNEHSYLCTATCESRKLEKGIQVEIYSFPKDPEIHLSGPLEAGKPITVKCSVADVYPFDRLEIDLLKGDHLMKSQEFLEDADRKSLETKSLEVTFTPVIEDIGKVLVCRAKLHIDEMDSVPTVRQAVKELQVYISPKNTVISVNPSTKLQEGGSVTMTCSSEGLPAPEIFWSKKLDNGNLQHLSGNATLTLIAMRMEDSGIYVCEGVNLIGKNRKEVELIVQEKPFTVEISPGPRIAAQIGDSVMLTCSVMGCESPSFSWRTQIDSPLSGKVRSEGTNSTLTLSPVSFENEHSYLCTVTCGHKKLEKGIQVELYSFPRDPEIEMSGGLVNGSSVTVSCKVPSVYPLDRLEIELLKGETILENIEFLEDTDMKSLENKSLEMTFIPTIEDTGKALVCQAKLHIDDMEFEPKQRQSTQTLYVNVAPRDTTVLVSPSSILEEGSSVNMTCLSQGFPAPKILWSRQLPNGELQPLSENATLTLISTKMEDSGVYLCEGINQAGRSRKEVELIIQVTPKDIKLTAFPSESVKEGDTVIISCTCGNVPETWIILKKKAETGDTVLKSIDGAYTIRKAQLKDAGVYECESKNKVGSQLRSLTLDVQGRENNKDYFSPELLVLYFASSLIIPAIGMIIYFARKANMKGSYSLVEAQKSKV

[8] = molecular target: T1, Intercellular adhesion molecule 1; test: In vitro inhibitory potency compared to PMA induced Intercellular adhesion molecule-1 expression in human endothelial cells (ELISA assay); assay type: cell-based, Endothelial cell; in short: as §2
[9] = molecular target: T1, Intercellular adhesion molecule 1; test: In vitro inhibitory potency compared to TNF-alpha induced Intercellular adhesion molecule-1 in human endothelial cells (ELISA assay); assay type: cell-based, Endothelial cell
In short: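 Primary HUVECs seeded at 5 × 10^4 cells/mL in EBM/2% FBS with supplements. After 24 h of compound at 37 °C, TNFα was added to 5 ng/mL final for 6 h at 37 °C. Cell-surface ICAM-1 was detected with a mouse monoclonal antibody, then HRP anti-mouse IgG and OPD, with absorbance at 490 nm. Triplicate determinations.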

E-selectin [10] = molecular target: T2, E-selectin; test: In vitro inhibitory potency compared to IL1-beta induced Selectin E in human endothelial cells (ELISA assay); assay type: cell-based, Endothelial cell; in short: as §1
[11] = molecular target: T4, E-selectin (Homo sapiens) (UniProt P16581); test: In vitro inhibitory potency compared to PMA induced Selectin E expression in human endothelial cells (ELISA assay) at 1 uM; assay type: cell-based; settings: Endothelial cell
T4 sequence (whole entry): T2 sequence (P16581 whole entry)
In short: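 HUVEC whole-cell ELISA with PMA substituted for TNFα as inducer. Compound preincubated 24 h at 37 °C, then 6 h induction at 37 °C. E-selectin detected with mouse monoclonal antibody and HRP anti-mouse IgG, OPD development, A490. Value given as percent inhibition at a single concentration of 1 µM.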

[12] = Solubility in pH 7.4 buffer; assay type: physicochemical

T1 sequence (P05362 whole entry): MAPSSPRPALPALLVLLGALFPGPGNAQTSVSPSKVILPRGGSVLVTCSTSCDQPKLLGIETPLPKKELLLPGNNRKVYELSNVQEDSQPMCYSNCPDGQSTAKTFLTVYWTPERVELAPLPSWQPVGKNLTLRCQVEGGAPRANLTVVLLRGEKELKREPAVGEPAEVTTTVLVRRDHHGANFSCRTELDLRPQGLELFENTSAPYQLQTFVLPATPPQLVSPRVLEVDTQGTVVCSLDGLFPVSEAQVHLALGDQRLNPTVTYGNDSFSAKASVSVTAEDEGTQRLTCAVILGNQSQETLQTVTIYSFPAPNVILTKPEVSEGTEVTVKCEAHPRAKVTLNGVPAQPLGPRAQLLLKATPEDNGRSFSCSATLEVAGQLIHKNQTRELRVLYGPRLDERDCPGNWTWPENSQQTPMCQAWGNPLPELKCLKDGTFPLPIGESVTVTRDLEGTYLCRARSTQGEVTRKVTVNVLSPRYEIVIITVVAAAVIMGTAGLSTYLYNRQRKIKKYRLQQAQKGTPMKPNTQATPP

| Compound | IC50 [1] [nM] | IC50 (E-selectin [2]) [nM] | other results |
| --- | --- | --- | --- |
| CNC(=O)c1cc2c(Oc3ccc(/C=C/C(=O)NCC(O)CO)cc3)cncc2s1 (stereo unspecified) | 580 | 830 | – |
| CNC(=O)c1cc2c(Oc3ccc(-n4ccnc4)cc3)cncc2s1 | 6 | 2 | IC50 [4]: > 10000 nM |
| CNC(=O)c1cc2c(Oc3ccc(Cl)cc3)cncc2s1 | 17 | 8 | IC50 [5]: 10 nM; IC50 (E-selectin [6]): 20 nM; Inhibition at 1uM [7]: 49%; IC50 [8]: 15 nM; IC50 [9]: 15 nM; IC50 (E-selectin [10]): 25 nM; inhibition [11]: 43% |
| NC(=O)c1cc2c(Oc3ccc(/C=C/C(=O)NCCN(CCO)CCO)cc3)cncc2s1 | 820 | 650 | – |
| CNC(=O)c1cc2c(Oc3ccc(-c4noc(C(F)(F)F)n4)cc3)cncc2s1 | 22 | 28 | – |
| NC(=O)c1cc2c(Oc3ccc(/C=C/C(=O)NCC(O)CO)cc3)cncc2s1 (stereo unspecified) | 790 | > 715 | – |
| NC(=O)c1cc2c(Oc3ccc(CO)cc3)cncc2s1 | – | – | solubility [12]: 6.9 µg/mL (≈ 23 µM) |
| CCOCCOCCOCC1(c2ccc(Oc3cncc4sc(C(=O)NC)cc34)cc2)CC1 | – | – | IC50 [4]: > 10 µg/mL |
| CNC(=O)c1cc2c(Oc3ccc(-c4cncn4C)cc3)cncc2s1 | 360 | 150 | – |
| NC(=O)c1cc2c(Oc3ccc(Cl)cc3Br)cncc2s1 | 300 | 110 | – |
| CNC(=O)c1cc2c(Oc3ccc(-c4ccccc4)cc3)cncc2s1 | 25 | 9 | – |
| CNC(=O)c1cc2c(Oc3ccc(/C=C/C(=O)NCCN(CCO)CCO)cc3)cncc2s1 | 600 | 680 | – |
| CNC(=O)c1cc2c(Oc3ccc(-c4nn[nH]n4)cc3)cncc2s1 | > 1000 | > 1000 | – |
| COCCOCCOCc1ccc(Oc2cncc3sc(C(N)=O)cc23)cc1 | – | – | solubility [3]: 160 µg/mL (≈ 398 µM) |
| CNC(=O)c1cc2c(Oc3ccc(-n4cncn4)cc3)cncc2s1 | 160 | 180 | – |
| CNC(=O)c1cc2c(Oc3ccc(C(=N)NO)cc3)cncc2s1 | 59 | 13 | IC50 [4]: > 10000 nM |
| NC(=O)c1cc2c(Oc3cccc(C(F)(F)F)c3)cncc2s1 | 760 | 870 | – |
| CNC(=O)c1cc2c(Oc3ccc(-c4cccs4)cc3)cncc2s1 | 6 | 5 | – |
| CNC(=O)c1cc2c(Oc3ccc(C(=O)NCCN4CCOCC4)cc3)cncc2s1 | 730 | 770 | – |
| CNC(=O)c1cc2c(Oc3ccc(/C=C/C(=O)NCCN4CCOCC4)cc3)cncc2s1 | 53 | 43 | – |
| CCOCCOCCOCC(F)(F)c1ccc(Oc2cncc3sc(C(=O)NC)cc23)cc1 | 26 | 110 | – |
| Cc1cc(Cl)ccc1Oc1cncc2sc(C(N)=O)cc12 | 580 | 370 | – |
| NC(=O)c1cc2c(Oc3ccc(C(=O)N(C(=O)NC4CCCCC4)C4CCCCC4)cc3)cncc2s1 | 116 | 115 | – |
| CNC(=O)c1cc2c(Oc3ccc(/C=C/C(=O)NCCc4c[nH]cn4)cc3)cncc2s1 | 670 | 600 | – |

Now from value to compound, other results behind:

| IC50 [1] [nM] | IC50 (E-selectin [2]) [nM] | Compound | other results |
| --- | --- | --- | --- |
| 830 | 870 | NC(=O)c1cc2c(Oc3ccc(C(=O)N4CCOCC4)cc3)cncc2s1 | – |
| 680 | 670 | NC(=O)c1cc2c(Oc3ccc(C(O)CO)cc3)cncc2s1 (stereo unspecified) | solubility [3]: 15.3 µg/mL (≈ 46.3 µM) |
| 1.4 | 2 | NC(=O)c1cc2c(Oc3ccc(COC4CCCCO4)cc3)cncc2s1 (stereo unspecified) | – |
| 10 | 8 | NC(=O)c1cc2c(Oc3ccc(Cl)c(F)c3)cncc2s1 | – |
| > 1000 | > 1000 | NC(=O)c1cc2c(Oc3ccc(C(=O)NCCN4CCOCC4)cc3)cncc2s1 | – |
| 42 | 35 | NC(=O)c1cc2c(Oc3ccc(N)cc3)cncc2s1 | – |
| 47 | 76 | CC(C)c1ccc(Oc2cncc3sc(C(N)=O)cc23)cc1 | IC50 [4]: 34000 nM |
| 17 | 13 | CNC(=O)c1cc2c(Oc3ccc(COC)cc3)cncc2s1 | solubility [12]: 4.8 µg/mL (≈ 14.6 µM) |
| 680 | 630 | CCOC(=O)c1cccc(Oc2cncc3sc(C(N)=O)cc23)c1 | – |
| 8 | 7 | CNC(=O)c1cc2c(Oc3ccc(COCCOC)cc3)cncc2s1 | solubility [3]: 25.7 µg/mL (≈ 69 µM) |
| 110 | 80 | NC(=O)c1cc2c(Oc3cccc(Br)c3)cncc2s1 | – |
| 32 | 34 | NC(=O)c1cc2c(Oc3ccc(/C=C/C(=O)NCCN4CCOCC4)cc3)cncc2s1 | – |
| 4 | 6 | NC(=O)c1cc2c(Oc3ccc(I)cc3)cncc2s1 | – |
| 18 | 20 | CCOC(=O)c1ccc(Oc2cncc3sc(C(N)=O)cc23)cc1 | – |
| 16 | 16 | COCc1ccc(Oc2cncc3sc(C(N)=O)cc23)cc1 | solubility [3]: 6.2 µg/mL (≈ 19.7 µM) |
| 20 | 20 | Cc1ccc(Oc2cncc3sc(C(N)=O)cc23)cc1 | IC50 [4]: 91000 nM |
| 6 | 5 | COCCOCc1ccc(Oc2cncc3sc(C(N)=O)cc23)cc1 | – |
| 79 | 35 | CNC(=O)c1cc2c(Oc3ccc(N4CCOCC4)cc3)cncc2s1 | – |
